ChEMBL document CHEMBL1124475, “The thieno[3,2-c]pyridine and furo[3,2-c]pyridine rings: new pharmacophores with potential antipsychotic activity” (J Med Chem, 1989)
Active and inactive are the calls of the source. The rule behind the calls is not given here.

How the values were obtained:
[1] = biological target: T1, Adrenergic receptor alpha-1 (Rattus norvegicus, UniProt P15823+P23944+P43140); assay: Ability to bind at alpha-1 adrenergic receptor by displacing [3H]WB-4101; assay type: protein assay
T1 sequence (P15823 whole entry): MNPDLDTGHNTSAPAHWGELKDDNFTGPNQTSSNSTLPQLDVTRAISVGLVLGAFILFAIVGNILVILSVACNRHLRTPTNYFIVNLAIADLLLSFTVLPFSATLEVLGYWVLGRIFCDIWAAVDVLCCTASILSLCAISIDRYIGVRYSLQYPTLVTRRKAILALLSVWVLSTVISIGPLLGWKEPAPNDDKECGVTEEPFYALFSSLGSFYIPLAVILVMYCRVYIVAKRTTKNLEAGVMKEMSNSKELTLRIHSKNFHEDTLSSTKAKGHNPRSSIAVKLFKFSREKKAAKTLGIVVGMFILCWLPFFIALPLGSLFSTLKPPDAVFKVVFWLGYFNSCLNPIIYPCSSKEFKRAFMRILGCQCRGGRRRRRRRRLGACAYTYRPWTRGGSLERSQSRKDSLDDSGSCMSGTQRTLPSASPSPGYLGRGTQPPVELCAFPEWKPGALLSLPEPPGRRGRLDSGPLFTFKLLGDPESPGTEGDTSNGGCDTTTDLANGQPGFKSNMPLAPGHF
T1 sequence (P23944 whole entry): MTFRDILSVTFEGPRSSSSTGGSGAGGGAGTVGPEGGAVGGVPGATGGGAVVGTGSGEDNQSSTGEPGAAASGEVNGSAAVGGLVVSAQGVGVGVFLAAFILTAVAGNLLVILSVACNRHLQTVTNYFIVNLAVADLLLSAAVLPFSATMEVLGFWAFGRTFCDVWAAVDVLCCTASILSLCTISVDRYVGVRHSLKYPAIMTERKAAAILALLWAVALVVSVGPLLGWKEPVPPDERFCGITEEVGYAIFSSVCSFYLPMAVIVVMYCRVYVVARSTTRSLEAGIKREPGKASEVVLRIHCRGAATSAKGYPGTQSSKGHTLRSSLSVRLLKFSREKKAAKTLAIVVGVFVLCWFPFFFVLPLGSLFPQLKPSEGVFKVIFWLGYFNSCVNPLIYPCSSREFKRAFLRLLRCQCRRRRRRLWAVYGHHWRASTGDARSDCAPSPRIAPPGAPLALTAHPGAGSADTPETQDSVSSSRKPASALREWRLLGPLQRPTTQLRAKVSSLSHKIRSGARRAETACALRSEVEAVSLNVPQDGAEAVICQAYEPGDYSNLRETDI
T1 sequence (P43140 whole entry): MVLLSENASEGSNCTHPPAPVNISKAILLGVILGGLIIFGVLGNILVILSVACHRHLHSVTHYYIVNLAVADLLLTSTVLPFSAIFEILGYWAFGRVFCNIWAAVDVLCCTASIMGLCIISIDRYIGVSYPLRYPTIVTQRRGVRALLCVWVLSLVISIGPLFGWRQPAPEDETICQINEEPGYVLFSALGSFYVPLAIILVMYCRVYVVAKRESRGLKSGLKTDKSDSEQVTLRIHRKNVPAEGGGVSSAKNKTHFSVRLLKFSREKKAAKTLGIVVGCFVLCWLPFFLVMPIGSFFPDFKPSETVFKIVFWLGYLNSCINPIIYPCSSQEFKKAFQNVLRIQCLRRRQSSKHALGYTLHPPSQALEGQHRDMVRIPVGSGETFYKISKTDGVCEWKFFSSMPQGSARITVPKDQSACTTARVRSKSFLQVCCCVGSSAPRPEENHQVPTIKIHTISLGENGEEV
Outline: (§1)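 Rat receptor radioligand displacement, five test-ligand concentrations used to calculate IC50, each assay in duplicate. Some compounds determined four times (in duplicate), with mean IC50 reported.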

[2] = biological target: T2, Adrenergic receptor alpha-2 (Rattus norvegicus, UniProt P22086+P19328+P22909); assay: Ability to bind at alpha-2 adrenergic receptor by displacing [3H]clonidine; assay type: protein assay
T2 sequence (P22086 whole entry): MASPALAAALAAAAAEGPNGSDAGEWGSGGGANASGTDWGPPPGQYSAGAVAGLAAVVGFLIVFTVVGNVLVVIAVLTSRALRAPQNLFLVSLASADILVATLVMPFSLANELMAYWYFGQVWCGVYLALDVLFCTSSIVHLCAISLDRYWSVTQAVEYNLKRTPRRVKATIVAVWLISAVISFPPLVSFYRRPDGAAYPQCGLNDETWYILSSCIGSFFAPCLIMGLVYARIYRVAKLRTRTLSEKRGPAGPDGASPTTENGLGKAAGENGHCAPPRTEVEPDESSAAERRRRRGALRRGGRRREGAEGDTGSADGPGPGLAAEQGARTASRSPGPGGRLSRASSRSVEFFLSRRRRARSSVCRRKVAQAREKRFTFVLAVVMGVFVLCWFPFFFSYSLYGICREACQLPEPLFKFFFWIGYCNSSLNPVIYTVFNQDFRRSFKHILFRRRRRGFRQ
T2 sequence (P19328 whole entry): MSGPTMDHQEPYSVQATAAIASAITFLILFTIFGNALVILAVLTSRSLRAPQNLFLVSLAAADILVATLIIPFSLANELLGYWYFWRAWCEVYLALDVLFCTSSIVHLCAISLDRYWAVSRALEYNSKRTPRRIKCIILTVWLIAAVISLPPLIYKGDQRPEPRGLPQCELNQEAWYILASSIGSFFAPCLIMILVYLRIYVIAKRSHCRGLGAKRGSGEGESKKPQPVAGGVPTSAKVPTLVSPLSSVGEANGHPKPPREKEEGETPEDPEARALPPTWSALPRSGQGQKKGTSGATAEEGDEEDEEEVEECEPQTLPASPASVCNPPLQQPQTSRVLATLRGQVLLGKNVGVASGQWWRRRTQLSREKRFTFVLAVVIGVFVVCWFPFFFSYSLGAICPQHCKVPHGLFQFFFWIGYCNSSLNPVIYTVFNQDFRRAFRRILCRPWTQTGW
T2 sequence (P22909 whole entry): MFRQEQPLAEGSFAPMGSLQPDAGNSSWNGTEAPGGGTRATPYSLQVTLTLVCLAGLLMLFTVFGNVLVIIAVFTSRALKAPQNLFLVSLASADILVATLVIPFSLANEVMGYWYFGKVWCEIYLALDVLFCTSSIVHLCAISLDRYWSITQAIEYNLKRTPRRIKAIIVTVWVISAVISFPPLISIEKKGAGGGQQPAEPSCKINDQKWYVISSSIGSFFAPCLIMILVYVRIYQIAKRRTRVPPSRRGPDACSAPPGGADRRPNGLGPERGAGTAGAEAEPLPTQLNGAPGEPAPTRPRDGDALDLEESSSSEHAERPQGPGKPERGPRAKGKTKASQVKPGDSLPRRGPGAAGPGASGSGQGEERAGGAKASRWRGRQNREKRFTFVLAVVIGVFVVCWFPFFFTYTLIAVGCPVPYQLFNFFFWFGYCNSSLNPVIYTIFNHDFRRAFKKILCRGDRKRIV

[3] = biological target: D(2) dopamine receptor (Rattus norvegicus, UniProt P61169); assay: Ability to bind at Dopamine receptor D2 of rat corpus striatum by displacing [3H]spiperone; outline: as §1
[4] = biological target: T3, Serotonin 1 (5-HT1) receptor (Rattus norvegicus, UniProt P28564+P30940+P19327+P28565); assay: Ability to bind at serotonin 5-hydroxytryptamine 1 receptor of rat hippocampus by displacing [3H]5-HT; assay type: tissue-based
[5] = system: Rattus norvegicus; assay: Conditioned avoidance response (CAR) when administered perorally; assay type: functional; details: po
[6] = biological target: Serotonin 2 (5-HT2) receptor (Rattus norvegicus, UniProt P30994+P08909+P14842); assay: Ability to bind at serotonin 5-hydroxytryptamine 2 receptors of rat cortex by displacing [3H]spiperone
[7] = system: Rattus norvegicus; assay: Approximate effective dose (AED) in inhibition of spontaneous motor activity when administered perorally; assay type: functional
Outline: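 Three groups of five animals, each group at a different dose. Mean log activity count per group compared with vehicle controls, and the difference plotted against log dose. AED taken at the dose giving a 0.3 log-unit (about 2-fold) difference from control.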

[8] = system: Mus musculus; assay: Blockade of apomorphine-induced climbing in mice when administered perorally; assay type: functional; details: po
Outline: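 Male mice habituated 30 min in individual cages, then dosed orally (distilled H2O or 0.5% Methocel suspension, 10 mL/kg) or vehicle. Apomorphine 1.5 mg/kg sc given 30 min later. Climbing scored at 10, 20, 30 min post-apomorphine. At least five animals per dose, maximum 100 mg/kg.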

[9] = biological target: T3, Serotonin 1 (5-HT1) receptor; assay: Ability to bind at 5-hydroxytryptamine 1 receptor of rat hippocampus by displacing [3H]5-HT; assay type: tissue-based; outline: as §1
[10] = system: Rattus norvegicus; assay: Blockade of Sidman-avoidance activity in rats when administered perorally; assay type: functional
Outline: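 Rats trained in once-daily Sidman sessions until stable; non-learners after 3 days replaced. Twelve rats dosed 30 min before session. Each rat compared with mean of its previous three drug-free days by paired t test. Testing continued to minimally effective dose; maximum usually 100 mg/kg. MED is mean over 12 animals.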

[11] = system: Rattus norvegicus; assay: Blockade of apomorphine-induced stereotypy in rats when administered perorally; assay type: functional; details: po
[12] = species: Rattus norvegicus; assay: animal or person; details: po
[13] = system: Rattus norvegicus; assay: Reversal of trifluoperazine-induced catalepsy in rats when administered perorally; Inactive; assay type: functional, organism-based
[14] = biological target: T4, 5-hydroxytryptamine receptor 1A (Rattus norvegicus, UniProt P19327); assay: Ability to bind at 5-hydroxytryptamine 1A receptor of rat hippocampus by displacing [3H]8-OH-DPAT; assay type: tissue-based; outline: as §1
T4 sequence (P19327 whole entry): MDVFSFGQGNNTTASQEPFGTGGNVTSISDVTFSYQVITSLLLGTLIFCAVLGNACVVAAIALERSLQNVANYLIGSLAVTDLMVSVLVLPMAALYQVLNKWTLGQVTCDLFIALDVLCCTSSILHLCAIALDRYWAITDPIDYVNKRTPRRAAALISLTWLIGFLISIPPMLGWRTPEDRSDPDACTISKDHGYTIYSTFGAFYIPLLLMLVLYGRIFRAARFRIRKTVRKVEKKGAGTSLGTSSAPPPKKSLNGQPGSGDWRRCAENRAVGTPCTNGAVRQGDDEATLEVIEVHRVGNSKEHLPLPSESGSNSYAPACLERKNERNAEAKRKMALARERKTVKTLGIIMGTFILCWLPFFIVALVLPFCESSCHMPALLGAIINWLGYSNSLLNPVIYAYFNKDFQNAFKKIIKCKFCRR

[15] = system: Mus musculus; assay: Blockade of apomorphine-induced climbing in mice when administered perorally

Sequence of D(2) dopamine receptor (P61169 whole entry): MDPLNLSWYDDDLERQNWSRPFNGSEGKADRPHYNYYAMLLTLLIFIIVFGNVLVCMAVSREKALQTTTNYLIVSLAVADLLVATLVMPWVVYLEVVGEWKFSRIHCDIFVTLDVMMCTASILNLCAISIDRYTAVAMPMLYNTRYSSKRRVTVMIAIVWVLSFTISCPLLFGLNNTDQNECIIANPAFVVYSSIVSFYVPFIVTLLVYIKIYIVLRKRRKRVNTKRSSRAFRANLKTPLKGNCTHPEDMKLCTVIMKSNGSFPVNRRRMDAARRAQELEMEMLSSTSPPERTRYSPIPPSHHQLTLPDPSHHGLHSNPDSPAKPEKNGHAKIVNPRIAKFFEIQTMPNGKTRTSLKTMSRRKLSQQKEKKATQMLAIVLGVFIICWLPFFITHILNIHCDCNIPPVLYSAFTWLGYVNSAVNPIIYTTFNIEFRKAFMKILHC

Structure (SMILES) | IC50 [1] [nM] | IC50 [2] [nM] | IC50 [3] [nM] | IC50 [4] [nM] | ED50 [5] [mg/kg] | IC50 [6] [nM] | AED [7] [mg/kg] | MED [8] [mg/kg] | IC50 [9] [nM] | MED ([10]; po) [mg/kg] | ED50 [11] [mg/kg] | ED50 [12] [mg/kg] | ED50 [13] | IC50 [14] [nM] | MED50 [15] [mg/kg] | MED50 [10] [mg/kg]
Cl.c1cc2occc2c(N2CCNCC2)n1 | 426 | 144 | > 1000 | 150 | 7.3 | 377 | 10.7 |  |  |  |  |  |  |  |  | 
OC(CCCN1CCN(c2nccc3sccc23)CC1)c1ccc(F)cc1 (configuration not stated) | 22.8 |  | 71.7 |  | 9.9 | 5.8 |  | 10 | 3.8 | 10 | 9 |  |  |  |  | 
CN(C)CCCN1c2ccccc2Sc2ccc(Cl)cc21 [CHLORPROMAZINE] |  |  |  |  |  |  |  |  | > 1000 |  | 9.6 | 4.1 | inactive | 372 | 6 | 25
